NS3 helicase inh – blocks Hepatitis C virus NS3 helicase unwinding; inhibition, % at 10.9 µM; 290,000 compounds, 0.56% hits; NS3 helicase DNA unwinding, Cy5 molecular beacon fluorescence;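 active = inhibition above the mean of all tested compounds plus 3 SD, set per campaign, cut at about 35% in these data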;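 note: 0% = DMSO wells and 100% = thioflavine S control wells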
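System: Hepatitis C virus NS3 helicase domain fragment enzyme | Reagent: Annealed dual-labelled DNA beacon duplex, ATP-started | Compound dosing: 10.9 µM single point, 0.8% DMSO | Incubation: 1 h reaction at 25 °C, ATP-initiated | Technique: Cy5 fluorescence | Evaluation: Percent inhibition from t60/t0 fluorescence ratio | Benchmarks: Low DMSO, high thioflavine S at 110 µM | Replication: Singlicate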
core dimer inh – blocks dimerization of HCV core protein. TR-FRET GST/Flag-core106 dimerization, 1536-well. inhibition, % at 5 µM. 300,000 compounds, 0.33% hits;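 active = inhibition above the mean of all tested compounds plus 3 SD, set per screening campaign, cut at about 45% in these data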
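Assay system: tagged HCV core106 pair (GST and Flag); medium: KF-containing HEPES buffer, pH 7.45, DTT, CHAPS, BSA; also added: Eu donor and XL665 acceptor anti-tag antibodies; dosing: 5 µM single dose; timing: compound-protein-antibody incubation 4 h at 22.5 °C; signal: TR-FRET 671 and 617 nm emission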
TAAR1 ag – agonists of human TAAR1. Q96RJ0. CHO RD-HGA16 TAAR1, Fluo-8 calcium fluorescence; vehicle wells 0%, saturating PEA agonist 100%. activation, % at 3 µM. 360,000 compounds, 0.99% hits. AID 624467;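 active = activation above the mean activation of all test compounds in the run plus 3 SD, cut at about 38% in these data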
Target sequence (Q96RJ0 whole entry, looked up): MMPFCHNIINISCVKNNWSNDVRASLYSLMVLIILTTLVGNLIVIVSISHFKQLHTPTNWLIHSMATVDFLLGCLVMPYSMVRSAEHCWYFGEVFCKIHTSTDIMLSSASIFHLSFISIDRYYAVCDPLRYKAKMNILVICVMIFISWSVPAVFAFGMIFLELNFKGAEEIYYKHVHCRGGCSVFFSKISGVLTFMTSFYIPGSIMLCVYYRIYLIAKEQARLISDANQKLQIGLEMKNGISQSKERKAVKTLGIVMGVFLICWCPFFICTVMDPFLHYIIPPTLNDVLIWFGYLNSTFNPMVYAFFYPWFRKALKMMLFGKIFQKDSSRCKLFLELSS
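Signal – calcium-sensitive Fluo-8 signal, excitation 470-495, emission 515-575 nm · System – RD-HGA16 (CHO) cells co-expressing Gα16 and hTAAR1 · Incubation – 17-24 h seeding, 75 min 37 °C dye, 30 min RT · Compound dosing – 3 µM single concentration · Repeats – no replicates (n 1)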
TAAR1 antag – human TAAR1 antagonism. Q96RJ0. CHO RD-HGA16 TAAR1, Fluo-8 calcium fluorescence, antagonist. inhibition, % at 3 µM. 360,000 compounds, 1.5% hits. AID 624466;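 active = inhibition above a per-plate cutoff, the mean inhibition of test compounds on that plate plus 3 SD, cut at about 49% in these data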;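 note: 0% = DMSO plus EC80 beta-PEA response and 100% = DMSO alone without agonist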
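System: RD-HGA16 CHO cells with stable hTAAR1 and Gα16 | Probe or stimulus: EC80 β-phenethylamine stimulus | Dosing: 3 µM, single point | Times: Dye loading 75 min at 37 °C, then 30 min room temperature | Measured by: Fluo-8 calcium-sensitive fluorescence | Read-out basis: % inhibition of agonist calcium response | Replicates: n of 1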
rCAG RNA binder – r(CAG) repeat RNA binding; 370,000 compounds, 1.3% hits; TO-PRO-1 dye displacement fluorescence; inhibition, % at 3 µM;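 active = inhibition above the plate cutoff, the mean of all test compounds on that plate plus 3 SD, cut at about 35% in these data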;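 note: 0% = DMSO alone and 100% = 100 µM mitoxantrone as full dye displacement; higher means more dye released from RNA so lower well fluorescence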
An asterisk follows results filed as active; . = no result shown; ! = not active in a repeat. Sampled rows, rich in hits. Any-hit rate of the full collection: about 3.7%.

SMILES	NS3 helicase inh	core dimer inh	TAAR1 ag	TAAR1 antag	rCAG RNA binder
Cc1ccc(-c2cc(C(F)F)n3ncc(C(=O)Nc4c(C)nn(Cc5ccccc5Cl)c4C)c3n2)cc1	5.5	46.3*	6.9	-10.5	2.4
CCNC(=O)c1cc2c(c(-c3cccc(-c4cc5ccccc5o4)c3)n1)[C@H](CCO)N(C(=O)NC(C)C)C2	.	.	11.6	55.6*	16.8
CC(C)(C)c1ccc(S(=O)(=O)N2CCCC2C(=O)N2CCc3ccccc3C2)cc1 (stereo not drawn)	.	.	.	.	2.0
CCc1ccc(C(=O)CSC2=C(C#N)C(c3ccco3)C(C(C)=O)=C(C)N2)cc1 (stereo not drawn)	2.2	21.4	.	.	.
CC(C)[C@H](NC(=O)OCc1ccccc1)C(=O)OCc1cc(=O)oc2cc(O)ccc12	-8.4	17.9	5.3	53.8*	15.4
COc1ccc(NC(=O)COC(=O)CCCC2=NS(=O)(=O)c3ccccc3N2)cc1	-1.8	6.0	39.1*	-16.4	4.8
Clc1ccc(Cn2ncc3c(N4CCCC4)ncnc32)cc1	-0.3	-5.2	12.8	9.9	-8.6
Cc1ccc(S(=O)(=O)N2CCCC(C(=O)Nc3c(C)n(C)n(-c4ccccc4)c3=O)C2)cc1C (stereo not drawn)	.	.	.	.	2.1
Cc1cc(C)cc(N(CC(=O)NCCSc2ccccn2)S(=O)(=O)c2ccccc2)c1	-3.3	6.6	7.4	49.3*	-2.5
CC(C)C[C@H]1COc2cc(Br)ccc2S(=O)(=O)N1Cc1cn(Cc2ccc(Br)cc2)nn1	.	.	.	.	2.1
CCCN(C(=O)c1cn(CCC)c2ccccc12)c1ccc(Oc2cccnc2)cc1	.	.	-2.2	13.8	2.3
COC(=O)[C@]12C[C@H](CC(=O)NCc3ccc(C)o3)C(=O)N(Cc3ccc4c(c3)OCO4)C1=C[C@H](C(C)C)O[C@@H]2C1CC1	.	.	.	.	4.7
C[C@@H]1CCCN1c1ccc2c(c1)O[C@H]1CCN(C1)S2(=O)=O	.	.	.	.	2.3
CCOC(=O)N1CCN(C(=O)C[C@H]2C[C@@]3(C(=O)OC)C(=C[C@H](C(C)(C)C)O[C@@H]3C)N(CCc3ccc(OC)c(OC)c3)C2=O)CC1	.	.	.	.	3.1
O=C(c1ccco1)N1CCN(C(=O)c2cc(-c3ccccn3)nc3ccc(Cl)cc23)CC1	5.8	76.2*	12.3	28.2	3.9
CCCCCc1ccc(NC(=O)OCCN2C(=O)CCC23CCC(c2ccccc2)CC3)cc1 (stereo not drawn)	.	.	.	.	0.8
Cc1nc2ccc(S(=O)(=O)Nc3cccc(-c4nc5cccnc5s4)c3C)cc2s1	-25.8	5.9	4.5	59.3*	22.7
O=C(c1ccc(Cl)c(S(=O)(=O)N2CCc3ccccc32)c1)N1CCN(c2ccccc2O)CC1	.	.	21.6	60.6*	11.3
N#C/C(=C/c1ccc(O)cc1)C(=O)NCc1ccc(Cl)cc1	-0.7	-0.1	33.8	3.7	11.3
CCCCCCNC(=O)C1CSCCS(=O)(=O)N1Cc1ccccc1 (stereo not drawn)	.	.	.	.	-3.7
Cc1ccsc1/C=N/NC(=O)c1nnn(-c2nonc2N)c1-c1ccc2c(c1)OCO2	1.6	7.3	29.5	17.2	8.7
Nc1c(C(=O)Nc2ccc(S(=O)(=O)N3CCCC3)cc2)sc2nc3ccc(OC(F)(F)F)cc3cc12	12.4	63.0*	.	.	.
O=C(C1CCCN(S(=O)(=O)c2cccs2)C1)N1CCN(Cc2ccccc2)CC1 (stereo not drawn)	.	.	.	.	1.6
O=C(NCc1ccc(/C=c2\sc3n(c2=O)CCN=3)o1)C(=O)Nc1ccccc1	0.2	58.7*	.	.	.
N#CC1=C(N)N(c2ccc(F)cc2)C2=C(C1c1ccc(O)cc1)S(=O)(=O)CC2 (stereo not drawn)	16.0	.	9.2	39.6	35.4*
SMILES	NS3 helicase inh	core dimer inh	TAAR1 ag	TAAR1 antag	rCAG RNA binder
COc1ccc(C2(c3ccc(OC)cc3)NC(=O)N(CC(=O)NCC(C)c3ccccc3)C2=O)cc1 (stereo not drawn)	.	.	22.2	56.7*	5.5
COc1ccc(C=Nn2c(-c3ccc(F)cc3)n[nH]c2=S)c(OC)c1OC	.	.	.	.	25.0
COC(=O)c1ccc2c(=O)n(CC3CCCO3)c(SCC(=O)Nc3ccccc3OC)nc2c1 (stereo not drawn)	-9.8	7.1	1.5	51.5*	2.1
CC(=O)Nc1nc2ccc(S(=O)(=O)N3CCCC3)cc2s1	-4.5	-9.0	0.8	-19.0	3.3
COc1ccc(CN2C(=O)N3Cc4ccc(C)cc4C3CS2(=O)=O)cc1 (stereo not drawn)	.	.	.	.	0.7
C[C@H]1CN([C@@H](C)CO)C(=O)c2cccc(NC(=O)c3nc4ccccc4s3)c2O[C@H]1CN(C)C(=O)Nc1ccc(F)cc1	.	.	32.8	55.3*	7.0
COc1ccc2sc(-c3ccc(S(C)(=O)=O)cc3)c(C#CCO)c2c1	.	.	14.6	45.6	9.7

Bioassay records from PubChem.
